We go through twelve molecules from ChEMBL document CHEMBL1649384, “Synthesis and antiproliferative activity of novel symmetrical alkylthio- and alkylseleno-imidocarbamates” (Eur J Med Chem, 2011).

Some results are limits rather than exact numbers.

Broadly, the GI50 is the concentration at which growth is held to half of that of the control. By TGI is commonly meant the concentration at which net growth stops. By LC50 is commonly meant the concentration that kills 50% of the test population. Low readings indicate greater toxicity, high ones lower toxicity.

Data set [1] has as its system HepG2. Nature of the data set: Cytotoxicity against human HepG2 cells after 72 hrs by MTT assay. The format is functional. The following applies: HepG2, 72 h; for CC50: read-out: LC50 (the source's name). A digest of the protocol: (§1)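 Cells seeded per well: Hep-G2 1×10⁴, HT-29 4×10³, K-562 4×10³, MCF-7 1.2×10⁴, MCF-10A 7×10³, PC-3 2×10³. MCF-10A were grown in supplemented MEBM at 37 °C, 5% CO₂. Five concentrations were tested between 0.01 and 100, with 72 h exposure. Formazan was read by A590. GI₅₀ was taken relative to untreated controls, from at least three independent experiments.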
(In general: Tetrazolium assays rely on reduction of a dye to a coloured formazan, in cell work by metabolically active cells.)

For data set [2], the system named is PC-3. Kind of data set: Cytotoxicity against human PC3 cells after 72 hrs by MTT assay. The format is functional. As to conditions: PC-3, 72 h; for CC50: read-out: LC50 (the source's name). An outline of the steps:
as §1

Data set [3] in a line: Cytotoxicity against human MCF10A cells after 72 hrs by MTT assay. Format: cell-based, MCF-10A. As to conditions: for GI50 at 72 h: MCF10A cells; for LC50 / TGI: mcf-10a, 72 h. A digest of the protocol: as §1
The subject of data set [4] is MCF7. Nature of the data set: Cytotoxicity against human MCF7 cells after 72 hrs by MTT assay. Format: functional. The following applies: MCF7, 72 h. An outline of the steps:
as §1

The subject of data set [5] is HT-29. Nature of the data set: Cytotoxicity against human HT-29 cells after 72 hrs by MTT assay. The format is functional. As to conditions: HT-29, 72 h; for CC50: read-out: LC50 (the source's name). An outline of the steps:
as §1

In data set [6] the test system is K562. Nature of the data set: Cytotoxicity against human K562 cells after 72 hrs by MTT assay. The format is functional. The following applies: K562, 72 h; for CC50: read-out: LC50 (the source's name). A digest of the protocol:
as §1

As to `CS/C(=N\C(=O)c1c2ccccc2nc2ccccc12)NC(=O)c1c2ccccc2nc2ccccc12`, the GI50 amounted to 90.2 µM in data set [1]; 51.1 µM in data set [2]; 27.7 µM in data set [4]; 69.2 µM in data set [5]; 45 µM in data set [6]. The TGI is above 100 µM in data set [1]; 87.3 µM in data set [2]; above 100 µM in data set [3]; above 100 µM in data set [4]; above 100 µM in data set [5]; 76 µM in data set [6]. The CC50 in data set [1], in data set [2], in data set [5] and in data set [6] was above 100 µM in each case. In data set [3], this molecule displayed a concentration for 50% growth inhibition (GI50) at 72 h of 1 µM. For the same molecule, the LC50 in data set [3] and in data set [4] was above 100 µM in each case.

Turning to `CS/C(=N\C(=O)c1csc([N+](=O)[O-])c1)NC(=O)c1csc([N+](=O)[O-])c1`, the GI50 in data set [1] is 63.4 µM; in data set [2] it was 41.5 µM; in data set [4] it was 44.6 µM; in data set [5] it was 51.8 µM; in data set [6], 56.9 µM. Besides, the TGI in data set [1] was above 100 µM; in data set [2] it was 82.5 µM; in data set [3], 21.35 µM; in data set [4], 78.1 µM; in data set [5], above 100 µM; in data set [6], 98.7 µM. Further, the CC50 in data set [1], in data set [2], in data set [5] and in data set [6] was above 100 µM throughout. This molecule returned a concentration for 50% growth inhibition (GI50) at 72 h in data set [3] of 1.55 µM. Further, the 50% lethal concentration (LC50) in data set [3] was 75.14 µM; in data set [4], above 100 µM.

As to `CS/C(=N\C(=O)c1ccno1)NC(=O)c1ccno1`, the GI50 in data set [1] is above 100 µM; in data set [2], 99.2 µM; in data set [4], 77.8 µM; in data set [5], above 100 µM; in data set [6] it was above 100 µM. In addition, the TGI in data set [1], in data set [2], in data set [3], in data set [4], in data set [5] and in data set [6] was above 100 µM each time. Further, the CC50 in data set [1], in data set [2], in data set [5] and in data set [6] was above 100 µM in each case. The concentration for 50% growth inhibition (GI50) at 72 h in data set [3] was found to be 16.9 µM. In addition, the median lethal concentration (LC50) in data set [3] and in data set [4] was above 100 µM in each case.

Turning to `CS/C(=N\C(=O)c1cc2ccccc2s1)NC(=O)c1cc2ccccc2s1`, the 50% growth inhibitory concentration (GI50) in data set [1] was determined as 15.8 µM; in data set [2], 8.58 µM; in data set [4], 9.51 µM; in data set [5] it was 16.8 µM; in data set [6], 34.7 µM. Also, the TGI in data set [1] came to 53 µM; in data set [2], 39.4 µM; in data set [3], 5.6 µM; in data set [4], 43.4 µM; in data set [5] it was 88.2 µM; in data set [6], 66.6 µM. The CC50 in data set [1] came out at 75.8 µM; in data set [2] it was 72.5 µM; in data set [5] it was 88.2 µM; in data set [6], 98.6 µM. This molecule yielded a GI50 at 72 h in data set [3] of 0.02 µM. The LC50 in data set [3] was determined as 54.56 µM; in data set [4], 78.5 µM.

Regarding `CS/C(=N\C(=O)c1ccc2c(c1)OCO2)NC(=O)c1ccc2c(c1)OCO2`, the GI50 came to 61.4 µM in data set [1]; 28.7 µM in data set [2]; 24.6 µM in data set [4]; 46.4 µM in data set [5]; 68 µM in data set [6]. For the same molecule, the TGI in data set [1] is above 100 µM; in data set [2] it was 54.5 µM; in data set [3], 5.03 µM; in data set [4] it was 59.7 µM; in data set [5], above 100 µM; in data set [6], above 100 µM. Also, the CC50 is above 100 µM in data set [1], 80.4 µM in data set [2], above 100 µM in data set [5] and above 100 µM in data set [6]. For the same molecule, in data set [3], the 50% growth inhibitory concentration (GI50) at 72 h amounted to 1.01 µM. Also, the LC50 amounted to 9.05 µM in data set [3] and 94.8 µM in data set [4].

`CS/C(=N\C(=O)c1cnc2ccccc2c1)NC(=O)c1cnc2ccccc2c1`: the GI50 was 57.6 µM in data set [1]; 76.3 µM in data set [2]; 23.9 µM in data set [4]; above 100 µM in data set [5]; 65.8 µM in data set [6]. Further, the TGI in data set [1] was above 100 µM; in data set [2], above 100 µM; in data set [3], 42.17 µM; in data set [4] it was above 100 µM; in data set [5] it was above 100 µM; in data set [6], above 100 µM. Moreover, the CC50 in data set [1], in data set [2], in data set [5] and in data set [6] was above 100 µM each time. The same molecule came in with a GI50 at 72 h in data set [3] of 0.5 µM. Moreover, the LC50 in data set [3] is 82.19 µM; in data set [4], above 100 µM.

Regarding `CS/C(=N\C(=O)c1cc(-c2ccccc2)nc2ccccc12)NC(=O)c1cc(-c2ccccc2)nc2ccccc12`, the GI50 in data set [1] came out at 6.24 µM; in data set [2], 7.48 µM; in data set [4], 43.1 µM; in data set [5], 23.7 µM; in data set [6], 34.4 µM. Further, the TGI in data set [1] is 48.1 µM; in data set [2] it was above 100 µM; in data set [3] it was 0.54 µM; in data set [4], 87.7 µM; in data set [5], above 100 µM; in data set [6], above 100 µM. Moreover, the CC50 in data set [1], in data set [2], in data set [5] and in data set [6] was above 100 µM each time. The molecule also gave a GI50 at 72 h in data set [3] of 0.04 µM. The LC50 in data set [3] was 48.81 µM; in data set [4], above 100 µM.

Regarding `C[Se]/C(=N\C(=O)c1cc2ccccc2s1)NC(=O)c1cc2ccccc2s1`, the 50% growth inhibitory concentration (GI50) in data set [1] is 9.59 µM; in data set [2], 37.2 µM; in data set [4], 5.07 µM; in data set [5] it was 5.62 µM; in data set [6], 32.4 µM. Further, the total growth inhibition concentration (TGI) in data set [1] is 41 µM; in data set [2] it was 65.6 µM; in data set [3], 34.65 µM; in data set [4] it was 32.7 µM; in data set [5], above 100 µM; in data set [6], 61 µM. For the same molecule, the CC50 was 73.3 µM in data set [1], 94 µM in data set [2], above 100 µM in data set [5] and 89.5 µM in data set [6]. Moreover, growth in data set [3] was halved (GI50 at 72 h) at 0.49 µM. The LC50 came to 73.21 µM in data set [3] and 80.6 µM in data set [4].

As to `C[Se]/C(=N\C(=O)c1ccc2c(c1)OCO2)NC(=O)c1ccc2c(c1)OCO2`, the GI50 in data set [1] stood at 5.84 µM; in data set [2] it was 4.24 µM; in data set [4], 0.99 µM; in data set [5] it was 0.53 µM; in data set [6] it was 9.23 µM. In addition, the total growth inhibition concentration (TGI) in data set [1] was 23.6 µM; in data set [2], 36.8 µM; in data set [3] it was 45.97 µM; in data set [4] it was 52.8 µM; in data set [5], above 100 µM; in data set [6] it was 46.3 µM. The CC50 in data set [1] was 73.1 µM; in data set [2], above 100 µM; in data set [5], above 100 µM; in data set [6], 85.2 µM. The molecule further gave a GI50 at 72 h in data set [3] of 5.58 µM. The LC50 in data set [3] and in data set [4] was above 100 µM throughout.

On to `C[Se]/C(=N\C(=O)c1c2ccccc2nc2ccccc12)NC(=O)c1c2ccccc2nc2ccccc12`, for which the GI50 worked out at 22.3 µM in data set [1]; 41.3 µM in data set [2]; 73.9 µM in data set [4]; 7.63 µM in data set [5]; 27.2 µM in data set [6]. Also, the TGI in data set [1] was 52.4 µM; in data set [2], 80.1 µM; in data set [3] it was 53.28 µM; in data set [4], above 100 µM; in data set [5], above 100 µM; in data set [6], 61 µM. For the same molecule, the CC50 in data set [1] was 82.5 µM; in data set [2], above 100 µM; in data set [5], above 100 µM; in data set [6] it was 94.8 µM. For the same molecule, halving of growth in data set [3] (GI50 at 72 h) required 18.2 µM. Besides, the LC50 in data set [3] is 88.31 µM; in data set [4], above 100 µM.

For `O=C(/N=C(/NC(=O)c1ccco1)[Se]Cc1ccccc1)c1ccco1`, the GI50 turned out to be 7.65 µM in data set [1]; 30.5 µM in data set [2]; 8.8 µM in data set [4]; 7.19 µM in data set [5]; 9.53 µM in data set [6]. Moreover, the TGI in data set [1] was 39.5 µM; in data set [2], 57.6 µM; in data set [3] it was 57.98 µM; in data set [4] it was 58 µM; in data set [5], 89.1 µM; in data set [6] it was 44.2 µM. Moreover, the CC50 was 76.5 µM in data set [1], 84.8 µM in data set [2], 89.1 µM in data set [5] and 80.6 µM in data set [6]. In addition, it took 8.8 µM to inhibit growth in data set [3] by half (GI50 at 72 h). The LC50 in data set [3] and in data set [4] was above 100 µM throughout.

`O=C(/N=C(/NC(=O)c1cccs1)[Se]Cc1ccccc1)c1cccs1`: the GI50 is 34.7 µM in data set [1]; 49.9 µM in data set [2]; 72.5 µM in data set [4]; 55.1 µM in data set [5]; 29.5 µM in data set [6]. Besides, the TGI was 58.1 µM in data set [1]; above 100 µM in data set [2]; above 100 µM in data set [3]; above 100 µM in data set [4]; above 100 µM in data set [5]; 58.5 µM in data set [6]. Moreover, the CC50 in data set [1] is 81.5 µM; in data set [2], above 100 µM; in data set [5] it was above 100 µM; in data set [6], 87.4 µM. The molecule further registered a GI50 at 72 h in data set [3] of 72.5 µM. In addition, the LC50 in data set [3] and in data set [4] was above 100 µM each time.
